In PubChem BioAssay AID624466 (The Scripps Research Institute Molecular Screening Center, 2012):
Among all 360,000 compounds or so, about 5,400 (1.5%) were called active.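 Rule for the calls: active = inhibition above a per-plate cutoff, the mean inhibition of test compounds on that plate plus 3 SD (cut at about 49% in these data); inactive = the rest.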 The full list was thinned out, with actives kept by preference.

Molecular target: Trace amine-associated receptor 1 (Homo sapiens) (UniProt Q96RJ0)
Sequence (Q96RJ0 whole entry, looked up): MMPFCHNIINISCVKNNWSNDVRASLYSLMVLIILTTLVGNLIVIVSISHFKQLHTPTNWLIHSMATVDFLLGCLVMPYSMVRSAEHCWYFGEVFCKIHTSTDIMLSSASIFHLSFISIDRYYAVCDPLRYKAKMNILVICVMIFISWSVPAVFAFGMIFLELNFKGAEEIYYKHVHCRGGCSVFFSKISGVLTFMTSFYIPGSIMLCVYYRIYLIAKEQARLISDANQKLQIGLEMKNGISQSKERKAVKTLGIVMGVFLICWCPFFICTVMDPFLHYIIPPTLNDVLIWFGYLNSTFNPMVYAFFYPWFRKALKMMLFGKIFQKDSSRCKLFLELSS
Assay: human TAAR1 antagonists, primary screen, Fluo-8 calcium fluorescence, CHO RD-HGA16 cells (AID 624466);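 note: 0% = DMSO plus EC80 beta-PEA response and 100% = DMSO alone without agonist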
Details: CHO RD-HGA16 TAAR1, Fluo-8 calcium fluorescence, antagonist; at 3 µM; stronger effect = higher value
How it was run: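 Material: CHO RD-HGA16 cells bearing hTAAR1; compound dosing: one-point dosing, 3 µM nominal final; schedule: dye loading 75 min at 37 °C, then 30 min room temperature; measured by: calcium fluorescence with Fluo-8; control set: vehicle and agonist controls; replication: n of 1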

inhibition, active:
Cc1ccc(C)c(S(=O)(=O)N2CCN(c3ncnc4sccc34)CC2)c1 65.3%
C/C(=N\Nc1ncc(Cl)cc1Cl)c1ccc(S(=O)(=O)NCc2ccco2)cc1 49.3%
COc1ccc(C(=O)Nc2nc(-c3ccc(S(=O)(=O)N4CCOCC4)cc3)cs2)cc1 60.4%
c1ccc(C(=NNc2nc3ccccc3s2)c2ccccn2)cc1 53.9%
Cc1ccccc1OCC(=O)Nc1ccc(N2CCN(C(=O)C(C)C)CC2)c(Cl)c1 51.1%
CCC(c1nnnn1Cc1ccco1)N(CCc1ccccc1)Cc1cc2ccc(OC)cc2[nH]c1=O (stereo not given) 85.2%
Cc1ccccc1NC(=S)NC(=O)Cc1ccc(Cl)cc1 91.6%
O=[N+]([O-])c1ccc(N/N=C/c2ccccc2)cc1 61.6%
Cn1c(C(=O)NCCc2ccsc2)cc2c(=O)n(C)c3ccccc3c21 57.4%
CCOc1ncccc1C(=O)OCC(=O)Nc1cccc(S(=O)(=O)N2CCCCCC2)c1 63.8%
CN(C)S(=O)(=O)N1CCC(Oc2cccc(C(=O)NCCCC3CCCC3)c2)CC1 61.1%
CCOc1ccc(Cn2nnc(C(=O)NCc3ccccc3)c2N)cc1 55.6%
COc1ccc(C2=NOC(Cn3nc(C(=O)NCc4ccc5c(c4)OCO5)cc3-c3ccccc3)C2)cc1 (stereo not given) 59.7%
Oc1ccccc1N1CCN(c2ncnc3sc(-c4ccccc4)cc23)CC1 58.6%
NC(Cc1ccccc1)c1csc(Nc2cc(Oc3ccccc3)ncn2)n1 (stereo not given) 49.7%
COc1ccc(-c2nc3ccccc3c(=O)n2CCc2ccc(O)cc2)cc1 58.4%
CC(C)Oc1cc(F)ccc1-c1cc(C(=O)Nc2ccc(F)cc2)[nH]n1 68.5%
O=C(Nc1ccncc1)Nc1ccc(F)cc1 57.8%

inhibition, inactive:
CCCNC(=O)C1CC(=O)N(c2ccc(OCC(=O)Nc3cccc(C)c3C)cc2)C1 (stereo not given) -17.9%
COc1cc(OC)cc(-c2c(C#Cc3ccsc3)c3cc(-c4ccc(OC)cc4F)ccc3n2C)c1 10.3%
Cc1ccc(CNC(=O)CCNS(=O)(=O)c2ccc(Br)s2)cc1 5.04%
Oc1ccccc1N1CCN(C(=S)NCc2ccccc2)CC1 3.27%
CCOc1ccc(OCc2ccc(C(=O)Nc3cccc(C)n3)o2)cc1 16.1%
CC1(C)OC(=O)C2=C(C[C@@H](C3CCCCC3)O[C@@H]2c2ccc(Cl)cc2)O1 -31%
COCCCNC(=O)C[C@H]1C[C@@]2(C(=O)OC)C(=C[C@H](C(C)(C)C)O[C@@H]2C)N(Cc2ccc3c(c2)OCO3)C1=O -10.8%
CCCNC(=O)C1(C)CCCN(Cc2c(C)nn(-c3ccccc3)c2C)C1 (stereo not given) 5.37%
CCOc1ccccc1N1CN(Cc2ccccc2)CNC1=S -9.06%
Cc1ccc(CN(CC(=O)NC2CCCCC2)C(=O)c2csnn2)cc1 10.9%
CCOC(=O)[C@]12CCCC=C1N(CCC1=CCCCC1)C(=O)[C@H](CC(=O)N1CCOCC1)C2 -9.23%
CCOc1ccc2[nH]c(=O)c(CN(CCCO)S(=O)(=O)c3ccc(F)cc3)cc2c1 28.9%
CCOc1cccc(OCCCOc2cccc3cccnc23)c1 -11%
Cc1ccc(S(=O)(=O)N(c2cccc(C)c2)C2CCS(=O)(=O)C2)cc1 (stereo not given) -4.68%
COc1ccc(CCn2c(NN=C3CCCC3)nc3c2c(=O)[nH]c(=O)n3C)cc1 -23.8%
Cc1cc(S(=O)(=O)N2CCOCC2)ccc1OCC(=O)Nc1cccc(C(F)(F)F)c1 30.6%
Cc1ccc(C)c(-n2nnnc2SCC(=O)c2c(N)n(C)c(=O)n(C)c2=O)c1 -13.3%
COCc1cc(=O)[nH]c(SC)n1 -6.85%
CCO[C@H]1OC(C(=O)NCc2ccccc2)=C[C@@H](c2coc3ccccc3c2=O)[C@@H]1CCCO 1.58%
Cc1ccc(N2CC(C(=O)N3CCC4(CC3)CC(=O)c3ccccc3O4)CC2=O)cc1C (stereo not given) -12.3%
CC(=O)Nc1cccc(OCC(=O)/C=C2\N(C)c3ccccc3C2(C)C)c1 32.4%
COC(=O)C1=C(C)N(Cc2ccc(C(F)(F)F)cc2)C(=NCc2ccc(C(F)(F)F)cc2)NC1c1cccc(Cl)c1 (stereo not given) 12.3%
O=C(CCS(=O)(=O)Cc1ccccc1)Nc1ccc2c(c1)OCCO2 -13.2%
Cc1cccc(C(=O)Nc2ccc(Oc3cnccn3)cc2)c1 -6.75%
Cc1ccccc1CN1CCC(C(=O)Nc2ccc(Oc3cccnc3)cc2)CC1 -4.26%
CCN(CC(=O)NC1CCS(=O)(=O)C1)S(=O)(=O)c1ccccc1 (stereo not given) -18%
O=C(O)c1ccc(S(=O)(=O)c2ccccc2)s1 7.73%
O=C(NCc1ccccc1)C(c1ccc(F)cc1)N1CCN(C(=O)C2CCCO2)CC1 (stereo not given) -21.5%
CCOC(=O)/C=C/c1ccccc1O -4.54%
Cc1ccc2nc(COc3ccc(N(C)S(=O)(=O)c4ccccc4)cc3)cc(=O)n2c1 36%
CCCCOCCCNC(=O)C[C@@H]1C[C@@]2(C(=O)OCC)CCCC=C2N(CCC2=CCCCC2)C1=O -7.17%
C/C(=N/NC(=O)CCc1ccccc1)c1ccco1 -8.62%
CC1CCCN(C(C(=O)Nc2ccc(C(C)C)cc2)c2ccc3c(c2)OCO3)C1 (stereo not given) -12.3%
O=C(NS(=O)(=O)c1cccs1)[C@H]1O[C@@H](n2ccc(=O)[nH]c2=O)[C@H](O)[C@@H]1O -23.6%
Cc1ccc(S(=O)(=O)N2CCC(=O)N([C@H](COCc3ccccc3)C(C)C)CC2)cc1 1.41%
Cc1ccc(F)c(S(=O)(=O)NC(=O)C2(C)CCN2C(=O)CCc2cccs2)c1 (stereo not given) -14.2%
S=c1nc2ccccc2c2nc(-c3cccnc3)[nH]n12 5.39%
CN1CCCc2nc(-c3ccccc3)ccc21 -0.46%
C[C@H]1CN([C@@H](C)CO)C(=O)CCCn2nncc2CO[C@@H]1CN(C)C(=O)Nc1ccc(N2CCN(C)CC2)cc1 5.42%
COc1ccc(OC)c(Nc2nc3ccccc3n3cnnc23)c1 -3.9%
COc1ccc(C(=O)Nc2cc(S(=O)(=O)N3CCCC3)ccc2Cl)cc1 2.12%
C=CC1=CCN(S(=O)(=O)C(C)(C)C)[C@@H]1CCO -20.8%
CC(C)Oc1cc(F)ccc1-c1cc(C(=O)Nc2cccc(Cl)c2)[nH]n1 42.5%
COC(=O)[C@]12C[C@H](CC(=O)NCCc3ccccc3OC)C(=O)N(Cc3ccccc3)C1=C[C@H](C(C)C)O[C@@H]2C1CC1 -27.5%
O=S1(=O)CC(N2CCN(CCO)CC2)CN1Cc1cn(Cc2ccc(Cl)cc2)nn1 (stereo not given) -8.26%
O=C(COc1ccc(Cl)cc1)NC(=S)Nc1ccccc1N1CCOCC1 -2.14%
CC(C)CC1C(=O)N(Cc2cn(CC3CCCCC3)nn2)CCS(=O)(=O)N1Cc1ccc(-c2ccc(Cl)cc2)cc1 (stereo not given) -15.1%
COc1ccc(N/N=C2/CCCCC2=O)cc1 -11.3%
CCCCCCCC[n+]1cccc(C(=O)N2c3c(nc(N)[nH]c3=O)NC(C)C2C)c1 (stereo not given) -7.7%
COc1cc(NC(=O)COc2ccccc2Cl)ccc1NC(=O)C(C)C -12.5%
CCC(=O)c1ccc(OCC(O)CN2CCN(c3cccc(C(F)(F)F)c3)CC2)cc1 (stereo not given) 19.9%
COc1ccc(NC(=O)C2=C(C)NC(=O)NC2c2ccccc2[N+](=O)[O-])cc1 (stereo not given) 1.55%
O=C(c1ccccc1)c1ccc(OC(=O)N2CCCC2)cc1 0.6%
CN[C@H]1C[C@H]2c3[nH]c4c(-c5ccccc5)cccc4c3CCN2C(=O)[C@H]1[C@H](C)O 15.3%
CCn1c(COc2c(C)cccc2C)nnc1SCc1nc2ccccc2c(=O)[nH]1 2.03%
CN(CCO)C(=O)c1nc[nH]c1C(=O)N(C)Cc1ccccc1 -10.4%
CCOC(=O)C1CSCCS(=O)(=O)N1Cc1ccc(Cl)cc1 (stereo not given) -2.26%
COC(=O)C1(C(=O)OC)C/C=C\CN(S(=O)(=O)c2ccccc2[N+](=O)[O-])CCC1 -2.45%
O=C1CCN(Cc2ccccc2)CCN1[C@H](CSc1ccccc1)c1ccccc1 15.6%
CCOC(=O)[C@]12CCC=C1N(Cc1cccc3ccccc13)C(=O)[C@H](CC(=O)NCc1cccc(C(F)(F)F)c1)C2 -4.64%
CN(CCc1ccccn1)C1CCCN(S(=O)(=O)c2ccccc2Cl)C1 (stereo not given) -19.7%
O=C(CN1CCSCC1)N/N=C/c1ccc(Cl)cc1 -17.2%
O=C(CNC(c1ccccc1)c1ccccc1)Nc1ccc(F)cc1 -11.9%
O=C1Nc2ccccc2-n2nnnc2C1N1CCN(c2cccc(C(F)(F)F)n2)CC1 (stereo not given) 7.81%
O=S1(=O)CC(N2CCN(Cc3ccccc3F)CC2)CN1Cc1cn(Cc2ccccc2)nn1 (stereo not given) -11.1%
COC(=O)[C@H]1Cc2cnoc2C[C@]1(C)C(=O)O -4.37%
COc1cc(NC(=O)C2=CC(c3ccc(C)cc3)=NS(=O)(=O)N2C)cc(OC)c1OC -7.77%
